In the assay the test system is Mycobacterium tuberculosis. Kind of assay: Antitubercular activity against drug sensitive Mycobacterium tuberculosis H37Rv ATCC 27294 by microplate Alamar blue assay. It is filed as functional. An outline of the steps: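 Modified microplate Alamar Blue assay. H37Rv ATCC 27294 is susceptible to streptomycin, isoniazid, rifampin, ethambutol and pyrazinamide. Clinical isolate CIBIN/UMF15:99 is resistant to the same five drugs. Test stocks were 2 mg/mL in 20% DMSO in Middlebrook 7H9 broth, filter-sterilized. Final concentrations ran from 100 to 0.78 µg/mL. Read-out was MIC, at least in triplicate.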

In brackets after ≈: the same amount, converted by molar mass.

Turning to `CO[C@H]1/C=C/O[C@@]2(C)Oc3c(C)c(O)c4c(O)c(c(/C=N/N5CCN(C)CC5)c(O)c4c3C2=O)NC(=O)/C(C)=C\C=C\[C@H](C)[C@H](O)[C@@H](C)[C@@H](O)[C@@H](C)[C@H](OC(C)=O)[C@@H]1C` [RIFAMPIN], the MIC (usually the lowest concentration found to suppress growth) is 0.06 µg/mL (≈ 0.0729 µM).
The compound `CC[C@@H](CO)NCCN[C@@H](CC)CO` [ETHAMBUTOL] registered an MIC of 2 µg/mL (≈ 9.79 µM).
On to `CC(C)=CCC[C@H](C)[C@@H]1CC[C@@H](C)c2c(O)cc(C)cc21` [LEUBETHANOL], for which the MIC came to 12.5 µg/mL (≈ 43.6 µM).
For `NNC(=O)c1ccncc1` [ISONIAZID] the value was 0.06 µg/mL (≈ 0.438 µM).
In turn, `CN[C@@H]1[C@H](O[C@H]2[C@H](O[C@H]3[C@H](O)[C@@H](O)[C@H](N=C(N)N)[C@@H](O)[C@@H]3N=C(N)N)O[C@@H](C)[C@]2(O)C=O)O[C@@H](CO)[C@H](O)[C@H]1O` [STREPTOMYCIN] showed an MIC of 0.5 µg/mL (≈ 0.86 µM).

(Values after ChEMBL document CHEMBL1821701, “Stereochemical analysis of leubethanol, an anti-TB-active serrulatane, from Leucophyllum frutescens” (2011).)
